EC50, Activity and IC50 data for 28 compounds are collected here from ChEMBL document CHEMBL4823246, “Fragment-like Chloroquinolineamines Activate the Orphan Nuclear Receptor Nurr1 and Elucidate Activation Mechanisms” (J Med Chem, 2021).

pEC50, pIC50: −log10 of the molar value. The source made the active and inactive calls. No cut-off for these calls is given here.

Holding throughout (format): cell-based
Assay [1] addresses T1, Nuclear receptor subfamily 4 group A member 2 (Homo sapiens, UniProt P43354). The assay is described as follows: Agonist activity at Gal4-fused human Nurr1 LBD expressed in HEK293T cells co-expressing firefly luciferase assessed as luciferase activity incubated for 12 to 14 hrs by hybrid reporter gene assay. A general note: In a reporter assay the amount or activity of a reporter protein is the signal.

Assay [2] has as its target T1, Nuclear receptor subfamily 4 group A member 2. The assay is described as follows: Agonist activity at Gal4-fused human Nurr1 LBD expressed in HEK293T cells co-expressing firefly luciferase assessed as luciferase activity at 30 uM incubated for 12 to 14 hrs by hybrid reporter gene assay. The note with it: time 12-14 hrs. Summed up: (§1)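 HEK293T cells, seeded 3 × 10⁴/well the day before, were transiently transfected with a Gal4–human Nurr1 LBD hybrid receptor, a Gal4-responsive firefly luciferase reporter (pFR-Luc) and SV40-renilla luciferase. Five hours later cells received compound in Opti-MEM with 0.1% DMSO for 12−14 h, then a dual-luciferase read-out. Firefly/renilla ×1000 gave RLU; fold activation was taken vs DMSO. Duplicates, ≥3 independent runs; EC50/IC50 are mean SD.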

For assay [3] the target is unchanged. The assay is described as follows: Agonist activity at Gal4-fused human Nurr1 LBD expressed in HEK293T cells co-expressing firefly luciferase assessed as luciferase activity at 300 uM incubated for 12 to 14 hrs by hybrid reporter gene assay. The note with it: time 12-14 hrs. An outline of the steps: as §1
The target is the same in assay [4]. The assay is described as follows: Agonist activity at Gal4-fused human Nurr1 LBD expressed in HEK293T cells co-expressing firefly luciferase assessed as luciferase activity at 10 uM incubated for 12 to 14 hrs by hybrid reporter gene assay. The note with it: time 12-14 hrs. Summed up:
as §1

For assay [5], the target named is T2, Retinoic acid receptor RXR-alpha (Homo sapiens) (UniProt P19793).
T2 sequence (whole entry): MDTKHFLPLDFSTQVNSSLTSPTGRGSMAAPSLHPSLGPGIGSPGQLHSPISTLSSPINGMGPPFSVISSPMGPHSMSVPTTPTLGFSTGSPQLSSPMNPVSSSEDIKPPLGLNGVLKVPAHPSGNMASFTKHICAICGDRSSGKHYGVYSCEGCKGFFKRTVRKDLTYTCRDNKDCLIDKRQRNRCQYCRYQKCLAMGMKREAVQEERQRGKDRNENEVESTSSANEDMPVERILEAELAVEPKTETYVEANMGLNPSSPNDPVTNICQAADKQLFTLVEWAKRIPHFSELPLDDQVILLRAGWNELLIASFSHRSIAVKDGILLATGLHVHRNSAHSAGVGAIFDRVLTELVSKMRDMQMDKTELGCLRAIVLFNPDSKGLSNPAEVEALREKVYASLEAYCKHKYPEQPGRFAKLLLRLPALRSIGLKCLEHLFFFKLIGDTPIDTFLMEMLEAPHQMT
The assay is described as follows: Agonist activity at full length human RxRalpha heterodimer response element DR5 expressed in HEK293T cells co-expressing firefly luciferase assessed as firefly luciferase activity up to 100 uM incubated for 12 to 14 hrs by hybrid reporter gene assay. The note with it: filed as agonist, dose microM <=100, time 12-14 hrs. An outline of the steps: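 Full-length receptor assay in HEK293T cells transiently cotransfected with pFR-Luc-DR5 reporter, human Nurr1 (pcDNA3.1-hNurr1-NE), human RXR (pSG5-hRXR) and SV40-renilla. Five hours post-transfection, compound was added in Opti-MEM with 0.1% DMSO for 12−14 h, then a dual-luciferase read-out. Firefly/renilla ×1000 gave RLU, expressed as fold over DMSO control. Duplicates, ≥3 independent experiments.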

For assay [6], the target named is T1, Nuclear receptor subfamily 4 group A member 2. The assay is described as follows: Agonist activity at Gal4-fused human Nurr1 LBD expressed in HEK293T cells co-expressing firefly luciferase assessed as luciferase activity at 100 uM incubated for 12 to 14 hrs by hybrid reporter gene assay. The note with it: time 12-14 hrs. Summed up: as §1
For assay [7] the target is unchanged. The assay is described as follows: Agonist activity at Gal4-fused human Nurr1 LBD expressed in HEK293T cells co-expressing firefly luciferase assessed as luciferase activity at 200 uM incubated for 12 to 14 hrs by hybrid reporter gene assay. The note with it: time 12-14 hrs. Summed up: as §1
Assay [8] shares this target. The assay is described as follows: Inverse agonist activity at Gal4-fused human Nurr1 LBD expressed in HEK293T cells co-expressing firefly luciferase assessed as luciferase activity incubated for 12 to 14 hrs by hybrid reporter gene assay. An outline of the steps:
as §1

T1 sequence (P43354 whole entry, the tested form may be a part): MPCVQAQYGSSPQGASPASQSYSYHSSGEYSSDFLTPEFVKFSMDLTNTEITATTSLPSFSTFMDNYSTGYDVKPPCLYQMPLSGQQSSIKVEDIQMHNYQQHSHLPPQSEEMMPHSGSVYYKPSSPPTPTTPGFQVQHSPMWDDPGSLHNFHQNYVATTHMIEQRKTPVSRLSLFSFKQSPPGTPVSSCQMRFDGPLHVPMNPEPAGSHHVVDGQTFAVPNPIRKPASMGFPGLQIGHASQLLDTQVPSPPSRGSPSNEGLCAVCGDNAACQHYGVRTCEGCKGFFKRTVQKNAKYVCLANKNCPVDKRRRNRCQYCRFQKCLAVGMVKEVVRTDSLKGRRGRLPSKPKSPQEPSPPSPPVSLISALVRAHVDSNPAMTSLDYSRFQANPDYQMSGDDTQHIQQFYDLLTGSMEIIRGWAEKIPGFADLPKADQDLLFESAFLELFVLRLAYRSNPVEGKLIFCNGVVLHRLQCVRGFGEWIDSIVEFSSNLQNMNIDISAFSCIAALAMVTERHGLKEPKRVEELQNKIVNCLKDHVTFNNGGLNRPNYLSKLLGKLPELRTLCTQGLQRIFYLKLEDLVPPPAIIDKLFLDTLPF

On to `CCCCNc1cc(C)nc2c(Cl)cccc12`, for which the negative logarithm of the EC50 (pEC50) in assay [1] was 4.92.

Take `Oc1ccc(Nc2ccnc3cc(Cl)ccc23)cc1`: the outcome in assay [2] was inactive. As to `Nc1cc(Cl)cc2ncccc12`, the pEC50 in assay [1] is 4.72. As to `Nc1ccnc2ccccc12`, the outcome in assay [3] was inactive. Consider `Nc1ccnc2ccc(Cl)cc12`, for which, in assay [1], the pEC50 was 3.93. Same read-out and setting: next, `CCN(CC)Cc1cccc(Nc2ccnc3cc(Cl)ccc23)c1`: 3.94. For `O=C(OCC(O)CO)c1ccccc1Nc1ccnc2cc(Cl)ccc12` (stereo not drawn), the outcome in assay [4] was inactive. For `Clc1ccc2c(Cl)ccnc2c1`, in assay [3], the result was inactive.

As for `CC1CCC(Nc2ccnc3cc(Cl)ccc23)CC1` (stereo not drawn), in assay [2], the result was inactive. Regarding `Cc1cc(N)c2cccc(Cl)c2n1`, the result in assay [5] was Active. On to `Nc1ccnc2c(Cl)cccc12`, for which the pEC50 in assay [1] is 4.31.

As to `Cc1cc(NC(C)C)c2cccc(Cl)c2n1`, the pEC50 in assay [1] is 4.51. On to `Nc1ccnc2c(F)cccc12`, for which, in assay [3], the result was inactive. Regarding `Nc1ccc2ccc(Cl)cc2n1`, in assay [6], the result was inactive.

Turning to `Clc1ccc2c(NCc3ccccc3)ccnc2c1`, the result in assay [4] was inactive. As for `Nc1c(Cl)ccc2ncccc12`, in assay [6], the result was inactive. Consider `CC(CCCN(C)C)Nc1cccc2c(Cl)cccc12` (stereo not drawn), for which the outcome in assay [4] was inactive. Consider `Nc1cncc2c(Cl)cccc12`, for which, in assay [7], the result was inactive. Take `CCN(CC)CCCC(C)Nc1cc(C)nc2c(Cl)cccc12` (stereo not drawn): the result in assay [6] was inactive. As for `Nc1ccnc2cc(Cl)ccc12`, the pEC50 in assay [1] is 3.59.

On to `Cc1cc(N)c2ccc(Cl)cc2n1`, for which the negative-log EC50 (pEC50) in assay [1] is 4.48. With `Nc1cnc2cc(Cl)ccc2c1`, the result in assay [3] was inactive.

Take `O=C(O)CCCNc1ccnc2cc(Cl)ccc12`: the pIC50 in assay [8] was 3.88. On to `Nc1ccc(Cl)c2ncccc12`, for which the result in assay [6] was inactive.

For the compound `CCN(CC)Cc1cc(Nc2cc(C)nc3c(Cl)cccc23)ccc1O`, the outcome in assay [6] was inactive. For `Cc1cc(NC(C)C(C)C)c2cccc(Cl)c2n1` (stereo not drawn), the negative logarithm of the EC50 (pEC50) in assay [1] was 4.77. Turning to `Nc1ccnc2c(C(F)(F)F)cccc12`, in assay [3], the result was inactive. `Clc1ccc2cccnc2c1`: in assay [8], the pIC50 was 4.05.

By pEC50 is commonly meant the negative decadic logarithm of the EC50, by convention in mol/L. The term pIC50 denotes the IC50 on a negative log10 scale, so that one unit is a factor of ten.
